We go through twelve molecules from ChEMBL document CHEMBL2040757, “New N-arylamino biquinoline derivatives: synthesis, antimicrobial, antituberculosis, and antimalarial evaluation” (Eur J Med Chem, 2012).

One experiment relates to Bacillus subtilis. The experiment can be described thus: Antibacterial activity against Bacillus subtilis MTCC 441 by broth microdilution method. The class given is functional. The method in brief: (§1)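 Broth microdilution per NCCLS, with serial dilutions in Mueller Hinton broth and DMSO as diluent. Tubes were incubated overnight at 37 °C. MIC was the lowest concentration giving no visible growth, with the control organism's MIC read to verify concentrations. Tubes without growth were subcultured overnight at 37 °C to judge bacteriostatic versus bactericidal action.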
(In broth dilution the organism is exposed to a series of concentrations in liquid medium.)

The next experiment deals with Clostridium tetani. The experiment is described as follows: Antibacterial activity against Clostridium tetani MTCC 449 by broth microdilution method. The class given is functional.
The next experiment relates to Streptococcus pneumoniae. The experiment can be described thus: Antibacterial activity against Streptococcus pneumoniae MTCC 1936 by broth microdilution method. The class given is functional. An outline of the steps: as §1
In the next experiment the test system is Escherichia coli. The experiment can be described thus: Antibacterial activity against Escherichia coli MTCC 443 by broth microdilution method. The class given is functional. The method in brief: as §1
Another experiment has as its system Salmonella typhi. The experiment is described as follows: Antibacterial activity against Salmonella typhi MTCC 98 by broth microdilution method. The class given is functional, Salmonella enterica subsp. enterica serovar Typhi. The note with it: Salmonella enterica.
Another experiment concerns Vibrio cholerae. The experiment is described as follows: Antibacterial activity against Vibrio cholerae MTCC 3906 by broth microdilution method. The class given is functional.
In a further experiment the test system is Aspergillus fumigatus. The experiment can be described thus: Antifungal activity against Aspergillus fumigatus MTCC 3008 by broth microdilution method. The class given is functional.
Another experiment relates to Candida albicans. The experiment is described as follows: Antifungal activity against Candida albicans MTCC 227 by broth microdilution method. The class given is functional.
In experiment [1] the test system is Mycobacterium tuberculosis. The experiment can be described thus: Growth inhibition of Mycobacterium tuberculosis H37Rv at 6.25 ug/mL after 12 to 28 days relative to control. The class given is functional.
The subject of another experiment is Plasmodium falciparum. The experiment is described as follows: Antimalarial activity against trophozoite stage of chloroquine-sensitive Plasmodium falciparum 3D7 infected in human erythrocytes after 48 hrs. The class given is functional, organism-based. The note with it: 3D7, 48 h. The method in brief: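 Parasites were kept in continuous culture in A+ human erythrocytes in RPMI with 10% human serum. Sorbitol-synchronized trophozoites at 1–2% parasitaemia and 2.5% haematocrit were exposed to serial dilutions (maximum 1 mg/ml; 0.02% final DMSO) for 48 h at 37 °C. Growth inhibition was measured; chloroquine and quinine served as positive controls. IC50 came from duplicate experiments.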

Values after ≈ are worked out from the molar mass of the structure shown.

By MIC is commonly meant the lowest concentration found to suppress growth. A higher MIC goes with a less susceptible organism. The term inhibition denotes the share of the control response that was lost under treatment. The low end stands for a response near the control, the high end for a response far below the control. As a reminder, the IC50 is the concentration that inhibits the measured activity by half. High values mean weaker potency, low ones greater potency.

`COc1ccc(NN2C(N)=C(C#N)C(c3cc4cc(OC)ccc4nc3Cl)C3=C2CC(C)(C)CC3=O)cc1` (centres undefined): the MIC against Bacillus subtilis turned out to be 200 µg/mL (≈ 377 µM); in the experiment on Clostridium tetani, 200 µg/mL (≈ 377 µM); in the experiment on Streptococcus pneumoniae it was 25 µg/mL (≈ 47.2 µM); in the experiment with Escherichia coli it was 100 µg/mL (≈ 189 µM); in the experiment with Salmonella typhi it was 50 µg/mL (≈ 94.3 µM); in the experiment on Vibrio cholerae, 62.5 µg/mL (≈ 118 µM). The MIC against Aspergillus fumigatus and with Candida albicans was 500 µg/mL (≈ 943 µM) in each case. In experiment [1], this molecule had an inhibition at 6.25 µg/mL of 7%. In the experiment with Plasmodium falciparum, this molecule returned an IC50 of 0.019 µg/mL (≈ 0.0358 µM).
With `O=C(O)c1cn(C2CC2)c2cc(N3CCNCC3)c(F)cc2c1=O` [CIPROFLOXACIN], the minimal inhibitory concentration (MIC) amounted to 50 µg/mL (≈ 151 µM) against Streptococcus pneumoniae, 25 µg/mL (≈ 75.4 µM) against Escherichia coli, 25 µg/mL (≈ 75.4 µM) against Salmonella typhi and 25 µg/mL (≈ 75.4 µM) in the experiment with Vibrio cholerae.
Consider `CC1(C)CC(=O)C2=C(C1)N(Nc1ccccc1)C(N)=C(C#N)C2c1cc2cc(Cl)ccc2nc1Cl` (centres undefined), for which the MIC in the experiment on Bacillus subtilis is 1000 µg/mL (≈ 1980 µM); in the experiment with Clostridium tetani, 1000 µg/mL (≈ 1980 µM); against Streptococcus pneumoniae, 1000 µg/mL (≈ 1980 µM); against Escherichia coli it was 200 µg/mL (≈ 396 µM); against Salmonella typhi, 250 µg/mL (≈ 496 µM); against Vibrio cholerae, 1000 µg/mL (≈ 1980 µM). The MIC in the experiment with Aspergillus fumigatus and in the experiment on Candida albicans was 1000 µg/mL (≈ 1980 µM) throughout. The same molecule yielded an inhibition at 6.25 µg/mL in experiment [1] of 5%. The same molecule yielded an IC50 in the experiment on Plasmodium falciparum of 0.21 µg/mL (≈ 0.416 µM).
With `O=C(N[C@H](CO)[C@H](O)c1ccc([N+](=O)[O-])cc1)C(Cl)Cl` [CHLORAMPHENICOL], the MIC in the experiment with Bacillus subtilis, in the experiment on Clostridium tetani, in the experiment with Streptococcus pneumoniae, with Escherichia coli, in the experiment on Salmonella typhi and in the experiment on Vibrio cholerae was 50 µg/mL (≈ 155 µM) throughout.
On to `CC1(C)CC(=O)C2=C(C1)N(Nc1ccc(Cl)cc1)C(N)=C(C#N)C2c1cc2cc(Cl)ccc2nc1Cl` (centres undefined), for which the MIC in the experiment with Bacillus subtilis was determined as 200 µg/mL (≈ 371 µM); in the experiment on Clostridium tetani, 200 µg/mL (≈ 371 µM); in the experiment with Streptococcus pneumoniae it was 200 µg/mL (≈ 371 µM); with Escherichia coli it was 62.5 µg/mL (≈ 116 µM); against Salmonella typhi it was 100 µg/mL (≈ 186 µM); in the experiment with Vibrio cholerae it was 100 µg/mL (≈ 186 µM). The MIC against Aspergillus fumigatus and against Candida albicans was more than 1000 µg/mL in each case. Further, the inhibition at 6.25 µg/mL in experiment [1] was determined as 87%. Besides, in the experiment with Plasmodium falciparum, the IC50 turned out to be 0.028 µg/mL (≈ 0.052 µM).
Turning to `CC1(C)CC(=O)C2=C(C1)N(Nc1ccc(F)cc1)C(N)=C(C#N)C2c1cc2cc(Cl)ccc2nc1Cl` (centres undefined), the MIC in the experiment on Bacillus subtilis was found to be 100 µg/mL (≈ 191 µM); in the experiment with Clostridium tetani, 500 µg/mL (≈ 957 µM); in the experiment with Streptococcus pneumoniae it was 200 µg/mL (≈ 383 µM); with Escherichia coli, 250 µg/mL (≈ 479 µM); against Salmonella typhi it was 500 µg/mL (≈ 957 µM); in the experiment on Vibrio cholerae it was 125 µg/mL (≈ 239 µM). Further, the MIC in the experiment with Aspergillus fumigatus is more than 1000 µg/mL; against Candida albicans, 500 µg/mL (≈ 957 µM). In [1], at 6.25 µg/mL the inhibition was 65%. For the same molecule, inhibition in the experiment on Plasmodium falciparum was half-maximal at 0.154 µg/mL (≈ 0.295 µM) (IC50).
Take `CC1(C)CC(=O)C2=C(C1)N(Nc1ccc(Cl)cc1)C(N)=C(C#N)C2c1cc2ccccc2nc1Cl` (centres undefined): the MIC turned out to be 500 µg/mL (≈ 991 µM) against Bacillus subtilis; 250 µg/mL (≈ 496 µM) in the experiment with Clostridium tetani; 500 µg/mL (≈ 991 µM) in the experiment on Streptococcus pneumoniae; 200 µg/mL (≈ 396 µM) in the experiment on Escherichia coli; 500 µg/mL (≈ 991 µM) with Salmonella typhi; 500 µg/mL (≈ 991 µM) in the experiment with Vibrio cholerae. Besides, the MIC is 500 µg/mL (≈ 991 µM) against Aspergillus fumigatus and 250 µg/mL (≈ 496 µM) in the experiment with Candida albicans. The same molecule came in with an inhibition at 6.25 µg/mL in experiment [1] of 22%. The IC50 in the experiment on Plasmodium falciparum was found to be 0.42 µg/mL (≈ 0.833 µM).
Turning to `Cc1ccc(NN2C(N)=C(C#N)C(c3cc4cc(C)ccc4nc3Cl)C3=C2CC(C)(C)CC3=O)cc1` (centres undefined), the MIC worked out at 200 µg/mL (≈ 402 µM) against Bacillus subtilis; 250 µg/mL (≈ 502 µM) with Clostridium tetani; 200 µg/mL (≈ 402 µM) against Streptococcus pneumoniae; 500 µg/mL (≈ 1000 µM) against Escherichia coli; 500 µg/mL (≈ 1000 µM) against Salmonella typhi; 500 µg/mL (≈ 1000 µM) with Vibrio cholerae. Besides, the MIC against Aspergillus fumigatus and in the experiment on Candida albicans was 500 µg/mL (≈ 1000 µM) in each case. The inhibition at 6.25 µg/mL in [1] amounted to 32%. In the experiment on Plasmodium falciparum, this molecule showed an IC50 of 0.22 µg/mL (≈ 0.442 µM).
As to `COc1ccc2nc(Cl)c(C3C(C#N)=C(N)N(Nc4ccccc4)C4=C3C(=O)CC(C)(C)C4)cc2c1` (centres undefined), the MIC turned out to be 250 µg/mL (≈ 500 µM) with Bacillus subtilis; 500 µg/mL (≈ 1000 µM) against Clostridium tetani; 250 µg/mL (≈ 500 µM) in the experiment with Streptococcus pneumoniae; 250 µg/mL (≈ 500 µM) against Escherichia coli; 250 µg/mL (≈ 500 µM) against Salmonella typhi; 500 µg/mL (≈ 1000 µM) in the experiment with Vibrio cholerae. Besides, the values for the MIC in the experiment with Aspergillus fumigatus and against Candida albicans were 500 µg/mL (≈ 1000 µM) and 250 µg/mL (≈ 500 µM), respectively. In experiment [1], this molecule returned an inhibition at 6.25 µg/mL of 80%. In the experiment with Plasmodium falciparum, this molecule displayed an IC50 of 0.22 µg/mL (≈ 0.44 µM).
In turn, `CO[C@H]1/C=C/O[C@@]2(C)Oc3c(C)c(O)c4c(O)c(c(/C=N/N5CCN(C)CC5)c(O)c4c3C2=O)NC(=O)/C(C)=C\C=C\[C@H](C)[C@H](O)[C@@H](C)[C@@H](O)[C@@H](C)[C@H](OC(C)=O)[C@@H]1C` [RIFAMPIN] had an inhibition at 6.25 µg/mL in experiment [1] of 98%.
Consider `CCn1cc(C(=O)O)c(=O)c2cc(F)c(N3CCNCC3)cc21` [NORFLOXACIN], for which the MIC in the experiment on Bacillus subtilis came out at 100 µg/mL (≈ 313 µM); against Clostridium tetani, 50 µg/mL (≈ 157 µM); in the experiment with Streptococcus pneumoniae it was 10 µg/mL (≈ 31.3 µM); in the experiment with Escherichia coli, 10 µg/mL (≈ 31.3 µM); against Salmonella typhi, 10 µg/mL (≈ 31.3 µM); in the experiment on Vibrio cholerae, 10 µg/mL (≈ 31.3 µM).
With NYSTATIN, the minimum inhibitory concentration (MIC) in the experiment on Aspergillus fumigatus and against Candida albicans was 100 µg/mL in each case.
